These results are taken from article PMC10357533 (ACS Omega, 2023).

pIC50: −log10 of the molar value. Converted amounts (≈) assume the structure as drawn. “Also recorded” adds a separate entry of the source.

For one data set, the system named is Aedes aegypti larvae. The data set is described as follows: Mosquito larvicidal assay. Format: in vivo. The following applies: for LC50: Aedes aegypti; for LC90: (95% confidence limits). The procedure, abridged:
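Larvae came from later generations of a wild-derived Ae. aegypti colony kept at 25 ± 2 °C, 65–75% RH and 12:12 h light/dark. Twenty larvae per 150 mL of test solution were exposed at 100 down to 1.5625 μg/mL (twofold steps plus 75), with DMSO as vehicle. Controls were permethrin and DMSO (1 mL/150 mL). Mortality was scored at 24–96 h over four independent experiments.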

Data set [1] concerns the target electric eel (Electrophorus electricus) AChE (Electrophorus electricus, UniProt O42275). The data set is described as follows: Acetylcholinesterase. The following applies: for inhibition at 4 µg/mL / inhibition at 20 µg/mL / inhibition at 100 µg/mL / inhibition at 250 µg/mL: read-out: AChE inhibitory activity. Format: biochemical. The method, boiled down: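 Electric eel AChE (0.25 IU/mL) was mixed with pH 8 phosphate buffer and test compound solution (500, 100, 20 or 4 μg/mL, diluted in water from DMSO stock) and held 15 min at 25 °C. DTNB (2.5 mM) and acetylthiocholine iodide (2.5 mM) were added, followed by 10 min more at 25 °C. Absorbance was read at 405 nm. Galantamine was the positive control, run in triplicate plates.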

Data set [2] can be described thus: Solubility of compounds for larvicidal testing. Format: physicochemical. The note with it: larvicidal test, compounds dissolved in DMSO.
For the next data set, the system named is Anopheles arabiensis. The following applies: compared with temephos; cited from earlier work.
Another data set relates to Plutella xylostella. The following applies: at 500 μg/mL; cited from earlier work.
The test system of the next data set is M. separata. The note with it: at 5 μg/mL concentration; cited from earlier work.

Chain of electric eel (Electrophorus electricus) AChE (O42275 24-633): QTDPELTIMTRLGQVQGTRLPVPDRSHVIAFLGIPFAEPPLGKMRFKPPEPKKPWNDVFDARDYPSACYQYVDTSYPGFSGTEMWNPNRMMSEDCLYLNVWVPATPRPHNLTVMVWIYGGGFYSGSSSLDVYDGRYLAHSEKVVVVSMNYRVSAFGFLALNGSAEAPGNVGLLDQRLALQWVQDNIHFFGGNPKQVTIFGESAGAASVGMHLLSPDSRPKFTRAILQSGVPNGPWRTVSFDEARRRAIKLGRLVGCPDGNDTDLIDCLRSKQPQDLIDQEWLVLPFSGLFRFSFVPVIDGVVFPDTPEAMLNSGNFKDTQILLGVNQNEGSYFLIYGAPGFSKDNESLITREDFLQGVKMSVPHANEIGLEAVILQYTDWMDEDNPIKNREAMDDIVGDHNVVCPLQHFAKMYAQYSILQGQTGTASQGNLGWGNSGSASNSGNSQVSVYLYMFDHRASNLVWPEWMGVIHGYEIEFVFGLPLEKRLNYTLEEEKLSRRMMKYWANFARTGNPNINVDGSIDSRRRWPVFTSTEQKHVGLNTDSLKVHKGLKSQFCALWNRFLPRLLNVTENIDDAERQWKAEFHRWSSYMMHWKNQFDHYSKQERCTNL

As a reminder, the LC50 is the concentration lethal to half of the exposed cells or organisms. As a reminder, the pIC50 is the negative decadic logarithm of the IC50, by convention in mol/L. In turn, `Cc1nc2ccccc2c(=O)n1CC(=O)Nc1cccc(Cl)c1` [4c, N-(3-Chlorophenyl)-2-(2-methyl-4-oxoquinazolin-3(4H)-yl)acetamide] displayed an LC50 with Aedes aegypti larvae (24 h) of 15.1 µg/mL (≈ 45.9 µM). This compound yielded an LC50 in the data set with Aedes aegypti larvae (48 h) of 10.1 µg/mL (≈ 30.8 µM). The LC50 with Aedes aegypti larvae (72 h) is 4.42 µg/mL (≈ 13.5 µM). In the data set with Aedes aegypti larvae (96 h), the LC50 was 1.8 µg/mL (≈ 5.49 µM). Also, in data set [1], the pIC50 is 3.64, the inhibition at 4 µg/mL came out at 15.4%, the inhibition at 20 µg/mL was 29.3% and the inhibition at 100 µg/mL is 56.5%. For the same compound, the inhibition at 250 µg/mL in data set [1] worked out at 97.8%.

As to `Cc1ccccc1NC(=O)Cn1c(C)nc2ccccc2c1=O` [4g, 2-(2-Methyl-4-oxoquinazolin-3(4H)-yl)-N-(o-tolyl)acetamide], the solubility result in data set [2] is “insoluble; also recorded: not soluble”. In data set [1], the pIC50 is 3.31, the inhibition at 4 µg/mL was -1.33%, the inhibition at 20 µg/mL was found to be 13.4% and the inhibition at 100 µg/mL turned out to be 34.6%. Moreover, the inhibition at 250 µg/mL in data set [1] amounted to 73.1%.

Consider `CC1(C)C(C=C(Cl)Cl)C1C(=O)OCc1cccc(Oc2ccccc2)c1` (centres unmarked) [permethrin, reference compound], for which the LC90 in the data set with Aedes aegypti larvae (24 h exposure) is listed as 0.00246 (0.00192–0.00344) μg/mL. This compound gave an LC50 in the data set with Aedes aegypti larvae (24 h) of 0.000643 µg/mL (≈ 0.00164 µM).

For the compound `COC(=O)C1=C(C)Nc2nc3ccc(I)cc3c(=O)n2C1c1ccc(Cl)cc1` (centres unmarked) [methyl 4-(4-chlorophenyl)-8-iodo-2-methyl-6-oxo-1,6-dihydro-4H-pyrimido[2,1-b]quinazoline-3-carboxylate], the “larvicidal activity (in words)” value in the data set on Anopheles arabiensis is “significantly stronger than temephos”.

For the compound `COc1ccc(NC(=O)Cn2c(C)nc3ccccc3c2=O)cc1` [4e, N-(4-Methoxyphenyl)-2-(2-methyl-4-oxoquinazolin-3(4H)-yl)acetamide], the LC90 is given as 25.81 (21.16–33.50) μg/mL with Aedes aegypti larvae (24 h exposure), 16.26 (12.95–22.06) μg/mL with Aedes aegypti larvae (48 h exposure), 12.27 (9.67–17.09) μg/mL in the data set with Aedes aegypti larvae (72 h exposure) and 7.414 (5.780–10.598) μg/mL with Aedes aegypti larvae (96 h exposure). Also, the LC50 in the data set on Aedes aegypti larvae (24 h) is 9.25 µg/mL (≈ 28.6 µM); in the data set with Aedes aegypti larvae (48 h), 4.27 µg/mL (≈ 13.2 µM); in the data set with Aedes aegypti larvae (72 h), 2.76 µg/mL (≈ 8.52 µM); with Aedes aegypti larvae (96 h) it was 1.28 µg/mL (≈ 3.96 µM).

On to `Cc1nc2ccccc2c(=O)n1CC(=O)Nc1ccc([N+](=O)[O-])cc1` [4i, 2-(2-Methyl-4-oxoquinazolin-3(4H)-yl)-N-(4-nitrophenyl)acetamide], for which the solubility result in data set [2] is on record as “insoluble; also recorded: not soluble”. Further, in data set [1], the pIC50 is 3.34, the inhibition at 4 µg/mL was determined as 2.5%, the inhibition at 20 µg/mL turned out to be 6.08% and the inhibition at 100 µg/mL worked out at 35.5%. The inhibition at 250 µg/mL in data set [1] is 75.6%.

For `Clc1cc(Cl)c2ncnc(SCc3ccc(Cl)nc3)c2c1` [6,8-dichloro-4-(((6-chloropyridine-3-yl)methyl)thio)quinazoline], the mortality rate with Plutella xylostella is recorded as 85%.

In the data set with Aedes aegypti larvae (24 h), `Cc1nc2ccccc2c(=O)n1CC(=O)Nc1ccccc1Cl` [4d, N-(2-Chlorophenyl)-2-(2-methyl-4-oxoquinazolin-3(4H)-yl)acetamide] showed a median lethal concentration (LC50) of 52.4 µg/mL (≈ 160 µM). Besides, the LC50 with Aedes aegypti larvae (48 h) amounted to 22.7 µg/mL (≈ 69.3 µM). In addition, the LC50 in the data set with Aedes aegypti larvae (72 h) worked out at 4.2 µg/mL (≈ 12.8 µM). Besides, in data set [1], the pIC50 was 3.34, the inhibition at 4 µg/mL was 7.58%, the inhibition at 20 µg/mL was found to be 19.2% and the inhibition at 100 µg/mL was found to be 36.5%. Also, in data set [1], the inhibition at 250 µg/mL worked out at 70.3%.

For `Cc1nc2ccccc2c(=O)n1CC(=O)Nc1ccc(Cl)cc1` [4b, N-(4-Chlorophenyl)-2-(2-methyl-4-oxoquinazolin-3(4H)-yl)acetamide], the LC90 in the data set with Aedes aegypti larvae (24 h exposure) is on record as 31.11 (26.90–37.20) μg/mL; in the data set with Aedes aegypti larvae (48 h exposure), 7.610 (6.607–9.160) μg/mL; in the data set with Aedes aegypti larvae (72 h exposure), 6.945 (6.055–8.327) μg/mL. Further, the LC50 in the data set with Aedes aegypti larvae (24 h) came out at 12.7 µg/mL (≈ 38.7 µM); in the data set on Aedes aegypti larvae (48 h), 3.64 µg/mL (≈ 11.1 µM); in the data set on Aedes aegypti larvae (72 h) it was 3.48 µg/mL (≈ 10.6 µM). Moreover, the pIC50 in data set [1] is 3.30. Moreover, in data set [1], the inhibition at 4 µg/mL is 18.1%. Besides, the inhibition at 20 µg/mL in data set [1] came to 26.6%. Moreover, the inhibition at 100 µg/mL in data set [1] amounted to 34.7%. Besides, in data set [1], the inhibition at 250 µg/mL was 72.9%.

For `Cc1nc2ccccc2c(=O)n1CC(=O)Nc1ccc(Br)cc1` [4a, N-(4-Bromophenyl)-2-(2-methyl-4-oxoquinazolin-3(4H)-yl)acetamide], the LC90 is on record as 8.528 (7.729–9.730) μg/mL in the data set on Aedes aegypti larvae (24 h exposure), 6.396 (5.755–7.334) μg/mL with Aedes aegypti larvae (48 h exposure), 5.273 (4.620–6.340) μg/mL in the data set with Aedes aegypti larvae (72 h exposure) and 4.470 (3.864–5.530) μg/mL in the data set on Aedes aegypti larvae (96 h exposure). Also, the LC50 with Aedes aegypti larvae (24 h) came to 5.82 µg/mL (≈ 15.6 µM); in the data set on Aedes aegypti larvae (48 h), 3.66 µg/mL (≈ 9.84 µM); with Aedes aegypti larvae (72 h), 2.26 µg/mL (≈ 6.07 µM); in the data set on Aedes aegypti larvae (96 h) it was 1.49 µg/mL (≈ 3.99 µM). In data set [1], this compound had a pIC50 of 3.15. The inhibition at 4 µg/mL in data set [1] was found to be 3.75%. Further, in data set [1], the inhibition at 20 µg/mL amounted to 14%. In data set [1], the inhibition at 100 µg/mL was 28.6%. The inhibition at 250 µg/mL in data set [1] was 48.5%.

As to `Cc1ccc(NC(=O)Cn2c(C)nc3ccccc3c2=O)cc1` [4f, 2-(2-Methyl-4-oxoquinazolin-3(4H)-yl)-N-(p-tolyl)acetamide], the LC90 with Aedes aegypti larvae (24 h exposure) is listed as 14.67 (13.22–16.69) μg/mL. Moreover, the LC90 in the data set on Aedes aegypti larvae (48 h exposure) is recorded as 14.33 (12.51–17.09) μg/mL. In the data set on Aedes aegypti larvae (72 h exposure), the LC90 was 11.29 (9.56–14.17) μg/mL. Further, the LC50 in the data set on Aedes aegypti larvae (24 h) amounted to 8.67 µg/mL (≈ 28.2 µM). In the data set on Aedes aegypti larvae (48 h), this compound displayed an LC50 of 5.92 µg/mL (≈ 19.3 µM). In the data set with Aedes aegypti larvae (72 h), this compound came in with a median lethal concentration (LC50) of 2.08 µg/mL (≈ 6.78 µM). Also, in data set [1], the pIC50 is 3.73, the inhibition at 4 µg/mL was 17.6%, the inhibition at 20 µg/mL was 34.2% and the inhibition at 100 µg/mL worked out at 62.8%. Besides, the inhibition at 250 µg/mL in data set [1] was 98.9%.

As a reminder, the mortality is the percentage killed. As for `Cc1cc(Cl)cc2c1NC(c1cc(Br)nn1-c1ncccc1Cl)N(C)C2=O` (centres unmarked) [2-(3-bromo-1-(3-chloropyridine-)-2-yl)-1H-pyrazol-5-yl-6-chloro-3,8-dimethyl-2,3-dihydroquinazolin-4(1H)-one], in the data set on M. separata, the mortality is reported as 80%.

Turning to `Cc1nc2ccccc2c(=O)n1CC(=O)Nc1ccccc1` [4h, 2-(2-Methyl-4-oxoquinazolin-3(4H)-yl)-N-phenylacetamide], the LC90 in the data set on Aedes aegypti larvae (96 h exposure) is on record as >50 (96 h) μg/mL. This compound also registered an LC50 in the data set with Aedes aegypti larvae (96 h) greater than 50 µg/mL. Also, the “larvicidal activity (in words)” value with Aedes aegypti larvae (compared with the other compounds) is “less activity”.
